Screening data from PubChem.
Hits are enriched below; roughly 1.3% of the tested compounds scored in any of these assays.
HKDC1 inh = HKDC1 hexokinase inhibitors, primary screen, biochemical, fluorescence, uHTS | inhibition, % at 20 µM | 340,000 tested, 0.16% active | recombinant HKDC1, G6PDH/diaphorase resazurin coupled fluorescence | Q2TB90;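 active = inhibition above about 35% when tested at 20 µM, limit read from the data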;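 note: plate controls were DMSO wells with enzyme for no effect and DMSO wells lacking enzyme for full effect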
Target sequence (Q2TB90 whole entry, looked up): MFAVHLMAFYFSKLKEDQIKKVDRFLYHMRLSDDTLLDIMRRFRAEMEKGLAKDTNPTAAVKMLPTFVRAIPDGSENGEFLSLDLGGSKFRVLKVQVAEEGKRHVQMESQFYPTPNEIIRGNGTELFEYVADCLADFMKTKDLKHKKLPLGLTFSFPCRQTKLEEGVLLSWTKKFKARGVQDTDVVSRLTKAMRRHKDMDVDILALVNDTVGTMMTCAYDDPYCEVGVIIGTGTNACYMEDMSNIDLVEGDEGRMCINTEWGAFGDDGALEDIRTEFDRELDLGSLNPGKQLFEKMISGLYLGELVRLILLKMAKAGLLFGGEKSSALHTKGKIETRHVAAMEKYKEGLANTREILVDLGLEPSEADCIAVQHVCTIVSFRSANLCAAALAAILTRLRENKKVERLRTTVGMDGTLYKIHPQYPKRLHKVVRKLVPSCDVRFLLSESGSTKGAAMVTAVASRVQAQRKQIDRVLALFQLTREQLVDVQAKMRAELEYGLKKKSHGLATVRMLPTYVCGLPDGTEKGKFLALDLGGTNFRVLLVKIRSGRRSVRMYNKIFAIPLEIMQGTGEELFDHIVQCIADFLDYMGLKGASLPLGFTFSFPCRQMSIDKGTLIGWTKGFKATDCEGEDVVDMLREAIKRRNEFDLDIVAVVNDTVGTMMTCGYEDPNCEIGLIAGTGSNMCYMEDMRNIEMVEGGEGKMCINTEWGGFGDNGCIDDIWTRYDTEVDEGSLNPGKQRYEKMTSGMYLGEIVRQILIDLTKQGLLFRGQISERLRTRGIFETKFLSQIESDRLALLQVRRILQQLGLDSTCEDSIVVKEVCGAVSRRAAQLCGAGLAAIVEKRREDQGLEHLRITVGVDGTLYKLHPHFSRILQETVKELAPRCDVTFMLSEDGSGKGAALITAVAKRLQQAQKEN
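test system = in-house recombinant HK5 (HKDC1) enzyme | amount = HKDC1 at 5 µg/mL | control set = DMSO-enzyme wells negative, buffer-substituted wells positive | compound = one dose of 20 µM, 1% DMSO | schedule = reaction time 90 min, room temperature, protected from light | technique = resorufin fluorescence at 613 nm | reagent = glucose with 1 mM ATP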
Diaph inh CS = diaphorase inhibitors and chemical oxidizers, primary screen, counter-screen for diaphorase-coupled primary assays, biochemical, uHTS, resorufin fluorescence; diaphorase resazurin-to-resorufin fluorescence, NADH, 16 min; bacterial (C. kluyveri) enzyme, not human; inhibition, % at 20 µM; 190,000 tested, 0.69% active; AID 1217, 2008;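 active = primary screen inhibition at 20 µM above a set limit, cut at about 50% in these data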;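 note: plate controls were DMSO with full reaction for no effect and wells lacking NADH for full effect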
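Benchmarks: positive control wells lacking NADH, neutral wells with DMSO only. System: bacterial diaphorase enzyme (C. kluyveri). Input: 0.14 U/mL diaphorase, enzyme working solution. Detection: resorufin fluorescence, excitation 544 nm, emission 590 nm. Times: 16-min room-temperature incubation before reading.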
G6PDH CS = L. mesenteroides G6PDH inhibitors, counter-screen for G6PDH-coupled screening assays, biochemical, Leuconostoc mesenteroides enzyme; Purified L. mesenteroides G6PDH, diaphorase/resazurin coupled fluorescence, 45 min; 200,000 tested, 0.12% active; inhibition, % at 5 µM; glucose-6-phosphate dehydrogenase [Leuconostoc mesenteroides]; in the data active = inhibition above about 50%
PfGluPho inh = PfG6PD enzyme inhibitors, primary screen, biochemical, fluorescence intensity, uHTS | glucose-6-phosphate dehydrogenase-6-phosphogluconolactonase (Plasmodium falciparum 3D7) | PfGluPho enzyme, NADPH resazurin-diaphorase fluorescence | inhibition, % at 20 µM | 350,000 tested, 0.78% active;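 active = inhibition reaching at least a set limit at 20 µM in the primary screen, cut at about 59% in these data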;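 note: 0% = DMSO wells with substrate and 100% = DMSO wells lacking glucose-6-phosphate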
Tb hexokinase = Trypanosoma brucei hexokinase 1 inhibitors, primary screen, biochemical, G6PDH-coupled NADH absorbance, MLSCN library; hexokinase 1 [Trypanosoma brucei]; recombinant TbHK1, G6PDH-coupled NADH A340; inhibition, % at 10 µM; 220,000 tested, 0.11% active; AID 1430, 2008;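 active = inhibition of 50% or more in the single-dose primary screen; inactive = inhibition below 50%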
* marks the source's active call; other numbers are inactive results; . = no result given.

SMILES	HKDC1 inh	Diaph inh CS	G6PDH CS	PfGluPho inh	Tb hexokinase
N=c1c(S(=O)(=O)c2ccccc2)cc2c(=O)n3ccccc3nc2n1Cc1ccco1	5	51*	0	15	-8
O=[N+]([O-])c1ccc2c(c1)/C(=N\O)c1ccccc1-2	-1	.	.	-16	-22
COc1ccc(-c2nc3ccccc3n2OCC(=O)O)cc1	13	3	4	21	-6
O=c1ccsc2ccccc12	-4	.	.	7	.
C=CC(=O)Nc1cccc(N(C)c2ccnc(Nc3ccc(N4CCN(C)CC4)cc3)n2)c1	9	.	.	66*	.
CC(=O)c1cc(F)c(N2CCN(C(=O)c3ccco3)CC2)cc1C	0	-4	-8	8	-3
COc1ccc(N2CSC3=C(C#N)C(c4cc(OC)ccc4OC)CC(=O)N3C2)c(OC)c1 (centres undefined)	27	57*	50*	113*	-10
Cc1noc(NS(=O)(=O)c2ccc(NC(=O)CSc3nnc4c(n3)[nH]c3ccccc34)cc2)c1C	3	65*	-2	-10	16
CN(CC(=O)Nc1ccccc1Cl)C(=O)C1CCN(C(=O)c2ccc(Cl)cc2)CC1	-7	.	.	1	.
CCOC(=O)c1c(NC(=S)Nc2ccc(Cl)cc2)sc(C)c1C	-9	8	4	-2	6
c1ccc(N2CCN(c3nc4ccccc4[nH]3)CC2)nc1	4	67*	5	-15	4
CN=c1scc(-c2ccco2)n1/N=C/c1ccc(O)c(O)c1	0	51*	24	13	-19
CN(C(=O)c1cccc(NC(=O)Cc2cccc(NC(=O)C3CCN(C(=O)C4CC4)CC3)c2)c1)C1CCC1	-4	.	.	5	.
O=c1c2oc3ccccc3c2[nH]c(=S)n1-c1ccc(F)cc1	-1	59*	-1	6	-13
NC1=CC(=O)c2cccc3cccc1c23	.	63*	22	.	-10
[O-]/[N+](=C/c1ccc(F)cc1)c1ccc(Cl)cc1	-4	14	6	65*	10
CCOC(=O)c1ccc(N/C=C/C(=O)c2ccco2)cc1	-5	2	2	-1	-18
CCOC(=O)c1cnc(-c2ccccc2)nc1N1CCOCC1	0	14	11	-15	-9
CCOC(=O)c1cc2c(=O)n3ccccc3nc2n(Cc2ccco2)c1=NC(=O)c1ccccc1OC	-13	80*	-1	7	-16
CC(C)C1Cc2c(C#N)c(N)sc(=S)c2CO1 (centres undefined)	3	27	9	31	19
Cc1ncc(CO)c(/C=N/NC(=O)c2cc(O)c(O)c(O)c2)c1O	.	60*	2	.	-4
COCCCn1c(=S)[nH]c2c(sc3ccccc32)c1=O	-2	64*	4	13	-5
C=CC(=O)Nc1cccc(Oc2ccnc(Nc3ccc(N4CCN(C)CC4)cc3)n2)c1	8	.	.	36	.
COc1ccc(Cc2nnc(Nc3ccc(C)cc3C)[nH]c2=O)cc1	1	11	5	1	3
O=C1c2ccc3c4c(ccc(c24)C(=O)N1c1ccc(O)cc1)C(=O)N(c1ccc(O)cc1)C3=O	56*	11	10	29	-8
SMILES	HKDC1 inh	Diaph inh CS	G6PDH CS	PfGluPho inh	Tb hexokinase
Cc1cccc(NC(=O)[C@H](Cc2ccccc2)NC(=O)OCc2ccccc2)c1	-9	8	19	-10	34
COCc1cc(C)c(C#N)c(=S)[nH]1	7	32	6	70*	-6
CCN(CC(=O)NCc1cccs1)C(=O)COc1ccccc1C#N	-7	.	.	0	.
CC(C)CN1C=C2C(=O)C(C)(OC(=O)C3CCCC3)C(=O)C=C2C=C1c1ccsc1 (centres undefined)	21	.	.	44	-26
Nc1ccc(N2CCCCC2)cc1N1CCCCC1	32	57*	6	49	25
CCn1c2ccccc2c2nc3cc(C(=O)O)ccc3nc21	0	60*	16	-8	-20
Cc1c(NS(=O)(=O)c2cc(C(=O)NCCN(C)C)ccc2Cl)c(=O)n(-c2ccccc2)n1C	4	.	.	-12	.
CCN1/C(=C/c2ccc3cc(C)ccc3[n+]2CC)Sc2ccc3sccc3c21	2	.	.	61*	.
c1ccc(-c2cc(N3CCCCCC3)n[nH]2)cc1	5	59*	-6	23	4
Cc1ccc(S(=O)(=O)/N=C2\C=C(Nc3ccc(O)cc3)C(=O)c3ccccc32)cc1	34	.	.	111*	.
CN(C(=O)CSc1n[nH]c(=O)[nH]c1=O)c1ccccc1	-2	.	.	-21	.
C=CCN1C=C2C(=O)C(C)(OC(=O)CCC(=O)OC)C(=O)C=C2C=C1C1CC1 (centres undefined)	19	.	.	42	-30
Cc1ccc(S(=O)(=O)/N=C2\C(=O)c3ccccc3C([O-])=C2n2cc[n+](CCC(C)C)c2)cc1	0	12	53*	44	-3
CCCNC(=O)c1c(N)n(-c2ccc3c(c2)OCO3)c2nc3ccccc3nc12	-1	16	7	-20	32
CCC1=C/C(=C/c2sc3ccccc3[n+]2CC)CC(C)(C)C1	2	17	-3	61*	-14
Cc1cc(SCC(=O)c2ccc(O)c(O)c2)nc2ccccc12	0	50*	2	-26	-6
CC(=O)c1ccc2c(c1)OCCOCCOc1ccccc1OCCOCCO2	-8	.	.	-1	-11
Cc1cccc(N2CCN(C(=O)Cn3sc4nc(C)cc(C)c4c3=O)CC2C)c1 (centres undefined)	-2	22	-3	105*	4
COc1ccc(C(=O)N2CCN(Cc3cc(OC)c(O)c(OC)c3)CC2)cc1OC	-1	29	55*	-7	0
Cn1cc(/C=C2\SC(=O)NC2=S)c2ccccc21	-7	54*	11	6	1
CCOC(=O)CSc1nc(-c2ccccc2)nc2ccc(F)cc12	0	15	3	-17	5
N=C1C=CC=C2C1=NC1(CCCCC1)N2O	1	64*	-24	23	-11
COC(=O)c1cc(=O)nc2sc(-c3ccc(F)cc3)nn12	-13	13	4	59*	-2
O=C(Nc1ccccc1)C1=C[C@@H](c2ccc(Br)cc2)C[C@@H](OCCCCO)O1	-1	63*	6	10	-7
CC(C)C1Nc2ccc(C(=O)O)cc2C2C=CCC21 (centres undefined)	10	42	24	-7	0
